Source: PubChem BioAssay
In the library only some 5.5% were active in any assay of this set; here they are far more common.
STAT3 inh: IL-6 driven STAT3 reporter inhibitors, primary screen, U3A cells, luciferase, luminescence, MLSCN library; IL-6 STAT3-luciferase reporter; host cell line lacks STAT1; inhibition, % at 5.5 µM; hit rate 0.89% among 190,000;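 active = inhibition above the mean inhibition across all screened compounds plus 3 SD, cut at about 44% in these data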
Cl transport mod: KCC2 cotransporter modulators, thallium flux, primary screen, cell-based, HEK293 KCC2, FluoZin-2 fluorescence, MLSMR. AID 1456, 2008. hit rate 2.2% among 190,000. B-score of Tl+ flux slope (higher = more flux/activation; lower = inhibition) at 10 µM. KCC2 cells, thallium flux FluoZin-2 fluorescence;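 active = thallium flux slope and its plate-corrected score both differing from the plate sample mean at a set confidence after two filtering rounds, in either direction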;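 also: slope of fluorescence scaled to starting intensity during 10 to 20 s after thallium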
Target sequence (Q9H2X9 whole entry, looked up): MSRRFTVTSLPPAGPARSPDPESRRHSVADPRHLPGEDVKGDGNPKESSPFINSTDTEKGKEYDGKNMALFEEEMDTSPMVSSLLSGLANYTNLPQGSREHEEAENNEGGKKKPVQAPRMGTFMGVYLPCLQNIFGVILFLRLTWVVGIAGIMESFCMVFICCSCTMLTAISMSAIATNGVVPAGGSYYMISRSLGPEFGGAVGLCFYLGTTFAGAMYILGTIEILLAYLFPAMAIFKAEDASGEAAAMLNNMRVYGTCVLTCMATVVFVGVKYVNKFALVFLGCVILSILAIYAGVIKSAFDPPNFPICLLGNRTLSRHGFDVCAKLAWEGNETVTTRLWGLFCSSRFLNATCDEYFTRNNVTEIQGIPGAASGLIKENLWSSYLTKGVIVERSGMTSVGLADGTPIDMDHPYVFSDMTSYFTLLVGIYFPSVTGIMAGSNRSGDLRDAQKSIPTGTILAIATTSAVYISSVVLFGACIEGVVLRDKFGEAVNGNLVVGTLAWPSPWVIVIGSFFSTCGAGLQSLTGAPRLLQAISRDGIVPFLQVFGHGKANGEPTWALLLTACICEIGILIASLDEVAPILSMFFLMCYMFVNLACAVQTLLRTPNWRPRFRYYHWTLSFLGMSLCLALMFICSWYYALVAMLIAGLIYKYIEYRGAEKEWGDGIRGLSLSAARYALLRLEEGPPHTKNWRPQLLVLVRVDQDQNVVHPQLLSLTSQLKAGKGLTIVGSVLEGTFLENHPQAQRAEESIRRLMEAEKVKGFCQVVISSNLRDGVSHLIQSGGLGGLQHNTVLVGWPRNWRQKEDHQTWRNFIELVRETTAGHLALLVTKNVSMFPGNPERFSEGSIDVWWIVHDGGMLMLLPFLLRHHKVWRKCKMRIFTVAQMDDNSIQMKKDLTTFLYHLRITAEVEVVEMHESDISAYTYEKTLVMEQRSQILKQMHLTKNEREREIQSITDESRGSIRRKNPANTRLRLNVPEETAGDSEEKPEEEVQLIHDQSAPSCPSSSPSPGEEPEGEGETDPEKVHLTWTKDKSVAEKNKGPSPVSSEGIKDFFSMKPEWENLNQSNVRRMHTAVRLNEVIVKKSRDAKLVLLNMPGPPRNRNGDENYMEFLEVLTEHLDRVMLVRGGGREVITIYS
STAT1 blocker: STAT1 signaling inhibitors, primary screen, cell-based, HTS, luciferase reporter; inhibition, % at 5.5 µM; NIH 3T3 STAT1-luciferase reporter, IFN-gamma, luminescence; hit rate 0.35% among 200,000;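 active = inhibition above a set limit, the mean inhibition across all tested compounds plus 3 SD, cut at about 34% in these data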
HSV augment: enhancers of HSV replication in host cells, fold increase, host cell viability; HSV replication augmentation in cells; maximum fold increase; hit rate 0.005% among 220,000; AID 1956, 2009; in the data active = maximum fold increase above about 1.5; inconclusive = no clear call, values can overlap the other calls; tested in PC3 cells
STAT1 activator: STAT1 signaling activators, primary screen, cell-based, HTS, luciferase reporter. NIH 3T3 STAT1-luciferase reporter, IFN-gamma, luminescence; 100% = IFN-gamma alone, no compound. activation (% of control), % at 5.5 µM. hit rate 2.6% among 200,000;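 active = activation above the screen-wide mean activation plus 3 SD, cut at about 130% in these data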
STAT3 act: IL-6 driven STAT3 reporter potentiators, primary screen, U3A cells, luciferase, luminescence, MLSCN library; hit rate 0.91% among 190,000; activation (% of control), % at 5.6 µM; IL-6 STAT3-luciferase reporter; 100% = signal with IL-6 EC80 alone; AID 871, 2007;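 active = activation above the screen-wide mean of compound activation plus 3 SD, cut at about 130% in these data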
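Material: STAT3-luciferase reporter U3A cells; Probe or stimulus: IL-6 (33 ng/mL); Incubation: compound pre-incubation 1 h before IL-6, then 6 h stimulation at 37 °C; Technique: luminescence from STAT3-driven luciferase reporter; Evaluation: % activation versus median of IL-6-stimulated wells; Controls: IL-6-only high control.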
KCC2 sec1: KCC2 modulators in sodium-free buffer, confirmation, cell-based, HEK293 KCC2, thallium flux, secondary assay; shares compounds with Cl transport mod; FluoZin2 fluorescence; hits give high values; normalised thallium flux (F/F0 slope) at 10 µM; hit rate 15% among 3,700; AID 1713, 2009;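 active = thallium flux slope above the same plate's solvent-only control mean plus 3 SD; inconclusive = the two replicate wells disagree; inactive = no significant difference from solvent-only control wells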
KCC2 bumet counter: thallium flux persisting under bumetanide in KCC2 cells, confirmation, counter-screen for KCC2 modulator project, cell-based, HEK293 KCC2, FluoZin2, secondary assay 3; shares compounds with Cl transport mod; HEK293-KCC2 + bumetanide/ouabain; hits give high values; normalized thallium flux at 10 µM; hit rate 49% among 3,700;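 active = thallium entry rate above the same plate's blocked-transporter control wells by more than 3 SD; inconclusive = the two repeat wells disagree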;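 also: raw slope of fluorescence over initial fluorescence between 10 and 20 s after thallium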
KCC2 sec2: KCC2 modulators without ouabain present, confirmation, cell-based, HEK293 KCC2, thallium flux, FluoZin2, secondary assay 2; AID 1715, 2009; hit rate 23% among 3,700; thallium flux FluoZin2 fluorescence; actives lie on both sides; F/F0 rise rate, 10–20 s post-thallium; normalized thallium flux at 10 µM; shares compounds with Cl transport mod;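 active = thallium flux slope more than 3 SD above or below the plate's solvent-only control mean, mostly below; inconclusive = the two repeat wells disagreed; inactive = no significant shift from solvent-only controls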
HEK counter1: thallium flux modulation in parental HEK cells, confirmation, counter-screen for KCC2 modulator project, cell-based, counterscreen 1; shares compounds with Cl transport mod; HEK293 parental cells, thallium flux FluoZin2, ouabain; baseline-ratio fluorescence slope, 10–20 s after thallium; thallium flux rate (normalised fluorescence) at 10 µM; hit rate 46% among 3,700; AID 1716, 2009;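 active = thallium flux rate significantly above the same plate's solvent-only control wells, beyond their mean plus 3 SD; inconclusive = the two replicate wells gave conflicting results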
KCC2 ouabain: KCC2 inhibitors and activators, ouabain retest, confirmation, HEK-KCC2 cells | shares compounds with Cl transport mod | hit rate 48% among 3,700 | raw Tl+ flux slope (below DMSO = inhibition, above = activation) at 10 µM | HEK293-KCC2, thallium flux FluoZin2 fluorescence; bidirectional: low = inhibitor, high = activator;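 active = thallium flux slope beyond 3 SD from same-plate DMSO control mean in most replicates, usually higher, sometimes lower; inconclusive = repeat tests gave conflicting results; inactive = no significant difference from controls in most replicates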;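 also: slope of initial-normalized fluorescence between seconds 10 and 20 after thallium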
HEK293 Tl flux2: native HEK Tl+ uptake effects, second counter-screen – HEK cells, counterscreen 2, counter-screen for KCC2 modulator project, confirmation. HEK293 parental, thallium flux FluoZin-2 fluorescence slope. hit rate 33% among 3,700. shares compounds with Cl transport mod. thallium flux slope at 10 µM. AID 1718, 2009;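 active = thallium flux slope above the same plate's solvent-control mean plus 3 SD in both duplicate wells; inconclusive = duplicate wells that disagreed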;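 also: run without ouabain in cells lacking the KCC2 cotransporter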
Each line names hits and unclear results; the compound was inactive in the other large screens (follow-up assays come after a bar, where shown).

O=C(CCl)Nc1cn(-c2ccccc2)nc1-c1ccc(F)cc1	none
CN(C)S(=O)(=O)c1cccc(NC(=O)CN2C(=O)C3C4C=CC(C4)C3C2=O)c1 (centres undefined)	none
O=C(Nc1ccccc1N1CCOCC1)C1CCN(S(=O)(=O)c2ccccc2F)CC1	none
Clc1ccc(-n2nnnc2-c2cnc3ccc(Cl)cc3c2-c2ccccc2)cc1	none (no result: STAT3 inh, STAT1 blocker, STAT1 activator, STAT3 act)
COc1ccc(-c2csc(NC(=O)c3cccs3)c2C(=O)O)cc1OC	Cl transport mod -3.7 | KCC2 sec1 inactive | KCC2 bumet counter inactive | KCC2 sec2 inactive | HEK counter1 inactive | KCC2 ouabain 0.016 | HEK293 Tl flux2 inactive
COc1ccccc1C1CC(c2ccc(Cl)cc2)Nc2nc(N)nn21 (centres undefined)	none
Cc1c(-n2cc(C(=O)c3cc(Cl)ccc3O)cc(C#N)c2=O)c(=O)n(-c2ccccc2)n1C	HSV augment inconclusive
CCCn1c(=O)c2ccccc2n2c(SCCOc3ccccc3)nnc12	Cl transport mod -4.9 | KCC2 sec1 inactive | KCC2 bumet counter 0.0028 | KCC2 sec2 inconclusive | HEK counter1 0.0047 | KCC2 ouabain inconclusive | HEK293 Tl flux2 0.0077
CCCCOc1ccc(C2C(=O)N(C3CCCCC3)CC(=O)N2CC2CCCO2)cc1 (centres undefined)	none
COC(=O)c1cc(NC(=O)Nc2ccccc2OC)cc(C(=O)OC)c1	none
COc1ccc(N/C(C)=C/C(=S)Nc2ccccc2)cc1	none
CNC(=O)c1cc2cccc(OC)c2oc1=O	none
NC(=S)N=Nc1c(O)n(Cc2ccc(F)cc2)c2ccccc12	Cl transport mod 4.7 | KCC2 sec1 inconclusive | KCC2 bumet counter 0.01 | KCC2 sec2 inactive | HEK counter1 0.014 | KCC2 ouabain 0.029 | HEK293 Tl flux2 0.012
O=C(/C=C/c1ccco1)N1CCC(Cc2ccccc2)CC1	Cl transport mod -4.9 | KCC2 sec1 inactive | KCC2 bumet counter inactive | KCC2 sec2 0.021 | HEK counter1 inactive | KCC2 ouabain 0.014 | HEK293 Tl flux2 inactive
C/C(=N\NC(=O)c1ccncc1)c1cc2ccccc2o1	Cl transport mod 10.9 | KCC2 sec1 inconclusive | KCC2 bumet counter 0.0243 | KCC2 sec2 inactive | HEK counter1 0.0277 | KCC2 ouabain 0.0323 | HEK293 Tl flux2 inconclusive
CS(=O)(=O)N(CCC#N)Cc1ccc(/C=C2\C(=O)Nc3ccccc32)o1	none
Cc1cc2c(cc1C)/C(=N/NC(=O)c1ccccn1)CCC2	none (no result: STAT3 inh, STAT1 blocker, STAT1 activator, STAT3 act)
CCc1cc(C(=O)O)c(NC(=O)C(c2ccccc2)c2ccccc2)s1	Cl transport mod -4.33 | KCC2 sec1 inactive | KCC2 bumet counter 0.00546 | KCC2 sec2 inactive | HEK counter1 inactive | KCC2 ouabain inactive | HEK293 Tl flux2 inactive
CCc1cccc(CC)c1N1C(=O)c2cc(N3CCOCC3)c([N+](=O)[O-])cc2C1=O	none
COc1cc(CNCCc2ccc(S(N)(=O)=O)cc2)ccc1OCC(=O)N1CCCCC1	none
O=C(CN1CCOc2ccccc21)N1CCCC1	none (no result: HSV augment)
C=C1c2ccccc2NC(=S)N1Cc1ccc2c(c1)OCO2	Cl transport mod 9.89 | KCC2 sec1 inactive | KCC2 bumet counter 0.0197 | KCC2 sec2 inactive | HEK counter1 0.0212 | KCC2 ouabain 0.0342 | HEK293 Tl flux2 0.0171
O=C(CNCCO)N1CCc2ccccc21	none
Cc1ccccc1OCc1n[nH]c(=S)n1Cc1ccccc1	Cl transport mod 6.1 | KCC2 sec1 inactive | KCC2 bumet counter 0.029 | KCC2 sec2 0.041 | HEK counter1 0.024 | KCC2 ouabain 0.03 | HEK293 Tl flux2 0.031
CC1Cc2ccccc2N1C(=O)CSc1nnnn1Cc1ccccc1 (centres undefined)	Cl transport mod -3.61 | KCC2 sec1 inactive | KCC2 bumet counter inactive | KCC2 sec2 0.0226 | HEK counter1 inactive | KCC2 ouabain 0.015 | HEK293 Tl flux2 inactive
CO[C@H]1C[C@@H]2CC[C@@H](C)[C@@](O)(O2)C(=O)C(=O)N2CCCC[C@H]2C(=O)O[C@H]([C@H](C)C[C@@H]2CC[C@@H](O)[C@H](OC)C2)CC(=O)[C@H](C)C=C(C)[C@@H](O)[C@@H](OC)C(=O)[C@H](C)C[C@H](C)C=CC=CC=C1C	none (no result: STAT3 inh, STAT1 blocker, HSV augment, STAT1 activator, STAT3 act) | KCC2 sec1 inactive | KCC2 bumet counter inactive | KCC2 sec2 inactive | HEK counter1 inactive | KCC2 ouabain inactive | HEK293 Tl flux2 inactive
O=C(NC(=S)NCc1cccnc1)c1cc2ccccc2o1	Cl transport mod 41.5 | KCC2 sec1 0.0302 | KCC2 bumet counter 0.0881 | KCC2 sec2 0.0493 | HEK counter1 0.0488 | KCC2 ouabain 0.0534 | HEK293 Tl flux2 0.0481
Cc1cccc(/C=N/n2c(-c3cc(-c4ccccc4)n[nH]3)n[nH]c2=S)c1	none
O=C(NC(=O)c1ccncc1)NC(c1ccccc1)c1ccccc1	Cl transport mod -4.8 | KCC2 sec1 inactive | KCC2 bumet counter inactive | KCC2 sec2 inactive | HEK counter1 inconclusive | KCC2 ouabain inactive | HEK293 Tl flux2 inactive
O=C(NC1=NCCS1)c1cccc2ccccc12	none
C[C@H]1CC[C@H]2C(=O)N3[C@H](c4cccc(N5CCCC5=O)c4)[C@@H](C)CC[C@H]3C(=O)N2[C@@H]1c1cccc(N2CCCC2=O)c1	Cl transport mod 4.9 (no result: HSV augment) | KCC2 sec1 inactive | KCC2 bumet counter inactive | KCC2 sec2 inconclusive | HEK counter1 inactive | KCC2 ouabain inactive | HEK293 Tl flux2 inactive
COc1cccc(/C=N\NC(=O)Cn2nnc3ccccc32)c1O	none
